Measured values taken from ChEMBL document CHEMBL3734706, “Syntheses and biological evaluation of C-3'-N-acyl modified taxane analogues from 1-deoxybaccatin-VI” (Eur J Med Chem, 2015).
pIC50: −log10 of the molar value.

Legend:
[1] = tested on: MDA-MB-231; experiment: Cytotoxicity against human MDA-MB-231 cells incubated for 72 hrs by MTT assay; assay type: functional, cell-based; conditions: MDA-MB-231, 72 h
Outline: (§1)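 Exponentially growing human tumour cells exposed 72 h to compounds formulated in DMSO; survival read by MTT; dose–response curves over 0.001–100 μM; IC50 taken from curves.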

[2] = tested on: HepG2; experiment: Cytotoxicity against human HepG2 cells incubated for 48 hrs by CCK-8 assay; assay type: functional, cell-based; conditions: HepG2, 48 h
Outline: (§2)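 Growing human tumour cells exposed to compounds for 48 h; viability read by CCK-8; IC50 determined.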

[3] = tested on: MDA-MB-231; experiment: Cytotoxicity against human MDA-MB-231 cells assessed as inhibition of cell survival upto 100 uM incubated for 72 hrs by MTT assay relative to control; assay type: functional; outline: as §1
[4] = Cytotoxicity against human H460 cells incubated for 48 hrs by CCK-8 assay; assay type: functional, cell-based; conditions: NCI-H460, 48 h; outline: as §2
[5] = Cytotoxicity against human PC3 cells incubated for 72 hrs by MTT assay; assay type: functional, cell-based; conditions: PC-3, 72 h; outline: as §1
[6] = Cytotoxicity against human PC3 cells assessed as inhibition of cell survival upto 100 uM incubated for 72 hrs by MTT assay relative to control; assay type: functional, PC-3; outline: as §1
[7] = tested on: A549; experiment: Cytotoxicity against human A549 cells; assay type: functional, cell-based
[8] = Cytotoxicity against human HCT116 cells assessed as decrease in cell protein incubated for 48 hrs; assay type: functional, cell-based; conditions: HCT-116, 48 h

Row | SMILES | pIC50 [1] | pIC50 [2] | inhibition (INH) [3] [%] | pIC50 [4] | pIC50 [5] | inhibition (INH) [6] [%] | pIC50 [7] | pIC50 [8]
1 | COc1ccc(C(=O)N[C@@H](c2ccccc2)[C@@H](O)C(=O)O[C@H]2CC3[C@@H](OC(=O)c4ccccc4)[C@@H]4[C@]5(OC(C)=O)CO[C@@H]5C[C@H](O)[C@@]4(C)[C@@H](O)[C@H](O)C(=C2C)C3(C)C)cc1 (stereo not given in full) | > 9.00 | 6.25 | 90 | 6.70 | 8.00 | 90 | – | –
2 | CC(=O)O[C@@]12CO[C@@H]1C[C@H](O)[C@]1(C)[C@@H]2[C@H](OC(=O)c2ccccc2)C2C[C@H](OC(=O)[C@H](O)[C@@H](NC(=O)c3cccs3)c3ccccc3)C(C)=C([C@@H](O)[C@@H]1O)C2(C)C (stereo not given in full) | 5.90 | – | 90 | – | 5.79 | 90 | – | –
3 | CCCCCC(=O)N[C@@H](c1ccccc1)[C@@H](O)C(=O)O[C@H]1CC2[C@@H](OC(=O)c3ccccc3)[C@@H]3[C@]4(OC(C)=O)CO[C@@H]4C[C@H](O)[C@@]3(C)[C@H]3OC(C)(C)O[C@@H]3C(=C1C)C2(C)C (stereo not given in full) | 8.00 | – | – | – | 6.68 | – | – | –
4 | CC(=O)O[C@@]12CO[C@@H]1C[C@H](O)[C@]1(C)[C@@H]2[C@H](OC(=O)c2ccccc2)C2C[C@H](OC(=O)[C@H](O)[C@@H](NC(=O)c3ccco3)c3ccccc3)C(C)=C([C@@H](O)[C@@H]1O)C2(C)C (stereo not given in full) | > 9.00 | 5.69 | 90 | 6.54 | 8.40 | 90 | – | –
5 | CC(=O)O[C@@]12CO[C@@H]1C[C@H](O)[C@]1(C)[C@@H]2[C@H](OC(=O)c2ccccc2)C2C[C@H](OC(=O)[C@H](O)[C@@H](NC(=O)c3ccc(CCl)cc3)c3ccccc3)C(C)=C([C@@H](O)[C@@H]1O)C2(C)C (stereo not given in full) | 7.52 | – | 90 | – | 7.05 | 90 | – | –
6 | CC(=O)O[C@@]12CO[C@@H]1C[C@H](O)[C@]1(C)[C@@H]2[C@H](OC(=O)c2ccccc2)C2C[C@H](OC(=O)[C@H](O)[C@@H](NC(=O)c3ccc(F)cc3)c3ccccc3)C(C)=C([C@@H](O)[C@@H]1O)C2(C)C (stereo not given in full) | > 9.00 | – | 90 | – | 7.70 | 90 | – | –
7 | CC(=O)O[C@H]1C(=O)[C@]2(C)[C@@H](OC(C)=O)C[C@H]3OC[C@@]3(OC(C)=O)[C@H]2[C@H](OC(=O)c2ccccc2)C2C[C@H](OC(=O)[C@H](O)[C@@H](NC(=O)c3ccccc3)c3ccccc3)C(C)=C1C2(C)C (stereo not given in full) | – | – | – | – | – | – | 7.21 | –
8 | CCCCCC(=O)N[C@@H](c1ccccc1)[C@@H](O)C(=O)O[C@H]1CC2[C@@H](OC(=O)c3ccccc3)[C@@H]3[C@]4(OC(C)=O)CO[C@@H]4C[C@H](O)[C@@]3(C)[C@@H](O)[C@H](O)C(=C1C)C2(C)C (stereo not given in full) | > 9.00 | – | 40 | – | 8.00 | 40 | – | –
9 | CC(=O)O[C@@]12CO[C@@H]1C[C@H](O)[C@]1(C)[C@@H]2[C@H](OC(=O)c2ccccc2)C2C[C@H](OC(=O)[C@H](O)[C@@H](NC(=O)c3cc4ccccc4o3)c3ccccc3)C(C)=C([C@@H](O)[C@@H]1O)C2(C)C (stereo not given in full) | 7.70 | – | 90 | – | 7.15 | 90 | – | –
10 | CC(=O)OC1[C@H](OC(C)=O)C2=C(C)[C@@H](OC(=O)[C@H](O)[C@@H](NC(=O)c3ccccc3)c3ccccc3)CC([C@@H](OC(=O)c3ccccc3)[C@@H]3[C@]4(OC(C)=O)CO[C@@H]4C[C@H](OC(C)=O)[C@@]13C)C2(C)C (stereo not given in full) | – | – | – | – | – | – | – | 7.50
11 | CCCCCC(=O)N[C@@H](c1ccccc1)[C@@H](O)C(=O)O[C@H]1CC2[C@@H](OC(=O)c3ccccc3)[C@@H]3[C@]4(OC(C)=O)CO[C@@H]4C[C@H](OC(C)=O)[C@@]3(C)C(=O)[C@H](OC(C)=O)C(=C1C)C2(C)C (stereo not given in full) | 6.57 | – | – | – | 6.48 | – | – | –
12 | CC(=O)O[C@H]1C(=O)[C@@]2(C)[C@H]([C@H](OC(=O)c3ccccc3)[C@]3(O)C[C@H](OC(=O)[C@H](O)[C@@H](NC(=O)c4ccccc4)c4ccccc4)C(C)=C1C3(C)C)[C@]1(OC(C)=O)CO[C@@H]1C[C@@H]2O [PACLITAXEL] | > 9.00 | 5.91 | 40 | 5.37 | > 9.00 | 40 | – | 8.55
